From ChEMBL document CHEMBL1125189, “Relaxant activity of 6-cyano-2,2-dimethyl-2H-1-benzopyran-4-carboxamides and -thiocarboxamides and their analogues in guinea pig trachealis” (J Med Chem, 1991)

Assays:
Cavia porcellus [1] = species on record: Cavia porcellus; assay: Inhibition of spontaneous tone in guinea pig tracheal spirals; format: functional, Trachea
Procedure, shortened: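 Guinea pig tracheal spiral strips held isometrically in oxygenated Krebs solution. Intrinsic activity is the ratio of maximum relaxation to the isoprenaline maximum, given as an arithmetic mean.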

Cavia porcellus [2] = assay: Inhibition of Histamine-induced bronchospasm was measured by measuring % prolongation of collapse time of guinea pig at different intervals of time at a peroral dose of 20 mg/kg (time between dose and challenge 60 min); format: functional; conditions: route oral
Procedure, shortened: (§1)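 Male guinea pigs (400-460 g) were dosed orally with compound or vehicle and placed in a ca. 8-L chamber. At set times after dosing they were challenged for 4 min with aerosol from 5 mM histamine diphosphate, generated over 20 s by ultrasonic nebulizer. Time from aerosol to collapse was recorded. Data are means ± SE.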

Cavia porcellus [3] = species on record: Cavia porcellus; assay: Evaluated by measuring inhibition of spontaneous tone in guinea pig tracheal spirals; format: functional, Trachea
Procedure, shortened: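 Guinea pig tracheal spiral strips held isometrically in oxygenated Krebs solution. […] It is generally a geometric mean of ≥3 determinations, except where IC50 >15 μM. Intrinsic activity is the ratio of maximum relaxation to the isoprenaline maximum, given as an arithmetic mean.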

Cavia porcellus [4] = assay: Inhibition of Histamine-induced bronchospasm was measured by measuring % prolongation of collapse time of guinea pig at different intervals of time at a peroral dose of 10 mg/kg (time between dose and challenge 60 min); format: functional; conditions: route oral; procedure, shortened: as §1
Cavia porcellus [5] = assay: Inhibition of Histamine-induced bronchospasm was measured by measuring % prolongation of collapse time of guinea pig at different intervals of time at a peroral dose of 20 mg/kg (time between dose and challenge 120 min); format: functional; conditions: route oral; procedure, shortened: as §1
Cavia porcellus [6] = assay: Inhibition of Histamine-induced bronchospasm was measured by measuring % prolongation of collapse time of guinea pig at different intervals of time at a peroral dose of 20 mg/kg (time between dose and challenge 90 min); format: functional; conditions: route oral; procedure, shortened: as §1
Cavia porcellus [7] = assay: Inhibition of Histamine-induced bronchospasm was measured by measuring % prolongation of collapse time of guinea pig at different intervals of time at a peroral dose of 5 mg/kg (time between dose and challenge 60 min); format: functional; conditions: route oral; procedure, shortened: as §1
Cavia porcellus [8] = assay: Inhibition of Histamine-induced bronchospasm was measured by measuring % prolongation of collapse time of guinea pig at different intervals of time at a peroral dose of 20 mg/kg (time between dose and challenge 30 min); format: functional; conditions: route oral; procedure, shortened: as §1
Cavia porcellus [9] = assay: Inhibition of Histamine-induced bronchospasm was measured by measuring % prolongation of collapse time of guinea pig at different intervals of time at a peroral dose of 10 mg/kg (time between dose and challenge 15 min); format: functional; conditions: route oral; procedure, shortened: as §1
Cavia porcellus [10] = assay: Inhibition of Histamine-induced bronchospasm was measured by measuring % prolongation of collapse time of guinea pig at different intervals of time at a peroral dose of 20 mg/kg (time between dose and challenge 15 min); format: functional; conditions: route oral; procedure, shortened: as §1
Cavia porcellus [11] = species on record: Cavia porcellus; assay: Inhibition of Histamine-induced bronchospasm was measured by measuring % prolongation of collapse time of guinea pig; format: functional; procedure, shortened: as §1

IC50 (Cavia porcellus [1]; Cavia porcellus, Trachea) | Compound | Intinsic activity (Cavia porcellus [3]) | other results
> 20 µM | CSC(SC)=C1C(=O)C(C)(C)Oc2ccc(C#N)cc21 |  | 
1.36 µM | CC1(C)Oc2ccc(C#N)cc2C(c2nc3ccccc3s2)=C1O | 0.96 | Prolongation (Cavia porcellus [2]): -1%
 | C/N=C(/S)C1=CC(C)(C)Oc2ccc(C#N)cc21 | 0.88 | Prolongation (Cavia porcellus [4]): 9%; Prolongation (Cavia porcellus [5]): 187%; Prolongation (Cavia porcellus [2]): 230%; Prolongation (Cavia porcellus [6]): 175%; Prolongation (Cavia porcellus [7]): 12%; Prolongation (Cavia porcellus [8]): 244%
 | CC1(C)Oc2ccc(C#N)cc2C(F)(C(=O)Nc2ccccc2)C1=O (stereo not given) | 0.95 | Prolongation (Cavia porcellus [4]): 10%
> 20 µM | COC1=C(C(=O)Nc2ccccc2)c2cc(C#N)ccc2OC1(C)C |  | 
1.14 µM | CC1(C)C=C(C(=O)Nc2ccccc2)c2cc(C#N)ccc2O1 | 0.86 | Prolongation (Cavia porcellus [2]): 34%
6.4 µM | COc1ccc(NC(=S)C2=C(O)C(C)(C)Oc3ccc(C#N)cc32)cc1 | 0.6 | 
> 20 µM | CC(C)(C)/N=C(\S)C1=CC(C)(C)Oc2ccc(C#N)cc21 | 0 | 
1.2 µM | COc1ccc(NC(=O)C2=C(O)C(C)(C)Oc3ccc(C#N)cc32)cc1 | 0.94 | 
4.35 µM | CC(C)(C)/N=C(\S)C1=C(O)C(C)(C)Oc2ccc(C#N)cc21 | 0.93 | 
 | CC1(C)Oc2ccc(C#N)cc2C(/C(S)=N/c2ccc(F)cc2)=C1O | 0.88 | 
 | CC1(C)Oc2ccc(C#N)cc2C(C(=O)Nc2ccccc2)=C1O | 0.98 | Prolongation (Cavia porcellus [9]): -6%; Prolongation (Cavia porcellus [4]): -14%
0.25 µM | CC1(C)Oc2ccc(C#N)cc2C(/C(S)=N/c2ccccc2)=C1O | 0.99 | Prolongation (Cavia porcellus [10]): 63%; Prolongation (Cavia porcellus [2]): 10%; Prolongation (Cavia porcellus [8]): 14%
 | CO/C(=N\c1ccccc1)C1=C(O)C(C)(C)Oc2ccc(C#N)cc21 | 0.82 | Prolongation (Cavia porcellus [7]): 1%
> 20 µM | CC1(C)Oc2ccc(C#N)cc2C(C)(C(=O)Nc2ccccc2)C1=O (stereo not given) |  | 
1.35 µM | CC(=O)OC1=C(C(=O)N(C(C)=O)c2ccccc2)c2cc(C#N)ccc2OC1(C)C | 0.95 | Prolongation (Cavia porcellus [2]): 5%
 | C/N=C(\S)C1=C(O)C(C)(C)Oc2ccc(C#N)cc21 | 0.69 | 
5.92 µM | C/N=C(\S)C1c2cc(C#N)ccc2OC(C)(C)C1O (cis isomer) | 0.84 | 
 | CC1(C)Oc2ccc(C#N)cc2C(/C(S)=N/c2ccccc2)C1O (cis isomer) | 0.14 | IC50 (Cavia porcellus [1]): > 20 µM
> 20 µM | CC(C)(C)/N=C(\S)C1c2cc(C#N)ccc2OC(C)(C)C1O (stereo in doubt; 11a) | 0.3 | 
 | CC(C)(C)/N=C(\S)C1c2cc(C#N)ccc2OC(C)(C)C1O (stereo in doubt; 11b) | 0.79 | IC50 (Cavia porcellus [1]): 11.1 µM
 | C/N=C(\S)C1c2cc(C#N)ccc2OC(C)(C)C1O (trans isomer) | 0.93 | IC50 (Cavia porcellus [1]): 5.6 µM
 | CC1(C)Oc2ccc(C#N)cc2C(/C(S)=N/c2ccccc2)C1O (trans isomer) | 0.82 | IC50 (Cavia porcellus [1]): 3.4 µM
 | CC1(C)Oc2ccc(C#N)cc2C(N2CCCC2=O)C1O (stereo not given) [CROMAKALIM] | 0.89 | Prolongation (Cavia porcellus [11]): 174%
